pKd: −log10 of the molar value. Values after ≈ are worked out from the molar mass of the structure shown.
How the values were obtained:
[1] = target: T1, Lanosterol 14-alpha demethylase (Candida albicans (strain SC5314 / ATCC MYA-2876) (Yeast), UniProt P10613); assay: Inhibition of Candida albicans CYP51 assessed as reduction in [3-3H]lanosterol 14alpha-demethylation at 0.75 uM preincubated for 60 secs followed by NADPH addition measured after 60 mins by RP-HPLC analysis relative to control; details: 1 h
How it was run: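 C. albicans CYP51 expressed in E. coli and purified, 0.5 μM, with 1.0 μM rat NADPH-P450 reductase, dilauroylphosphatidylcholine and isocitrate dehydrogenase/isocitrate regeneration in 50 mM potassium phosphate pH 7.2, 10% glycerol, 0.1% Triton X-100. Substrate 25 μM final; inhibitor:enzyme:substrate 1.5:1:50. 37 °C, started with 100 μM NADPH. Sterols extracted with EtOAc, radio-HPLC. Triplicate, mean ± SD.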

[2] = target: Lanosterol 14-alpha demethylase (Aspergillus) (UniProt B8NUK6+Q9P8R0+G4WW85); assay: Inhibition of Aspergillus fumigatus CYP51 assessed as reduction in [3-3H]eburicol 14alpha-demethylation at 0.75 uM preincubated for 60 secs followed by NADPH addition measured after 60 mins by RP-HPLC analysis relative to control
How it was run: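 E. coli-expressed, purified CYP51 (0.5 μM) with rat NADPH-P450 reductase (1.0 μM), 100 μM dilauroylphosphatidylcholine, isocitrate dehydrogenase/isocitrate NADPH regeneration, in 50 mM K phosphate pH 7.2 with 10% glycerol and 0.1% Triton X-100. [3-3H]eburicol 25 μM final, inhibitor 0.75 μM final (1.5:1:50 inhibitor:enzyme:substrate), 37 °C. Started with 100 μM NADPH, 60 min, EtOAc extraction, radio-HPLC. Percent inhibition, triplicate, mean ± SD.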

[3] = target: T1, Lanosterol 14-alpha demethylase; assay: Binding affinity to Candida albicans CYP51 by spectral titration method; details: read-out: Kd(app)
How it was run: (§1)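 Purified CYP51 at 0.5 μM in 5 cm path cuvettes, titrated from 0.2 mM DMSO stocks over 0.1–0.8 μM ligand. Kd obtained by fitting to the quadratic tight-binding equation using total ligand and enzyme concentrations.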

[4] = target: T2, Lanosterol 14-alpha demethylase (Aspergillus, UniProt B8NUK6+G4WW85+Q9P8R0); assay: Binding affinity to Aspergillus fumigatus CYP51 by spectral titration method; details: read-out: Kd(app)
T2 sequence (B8NUK6 whole entry): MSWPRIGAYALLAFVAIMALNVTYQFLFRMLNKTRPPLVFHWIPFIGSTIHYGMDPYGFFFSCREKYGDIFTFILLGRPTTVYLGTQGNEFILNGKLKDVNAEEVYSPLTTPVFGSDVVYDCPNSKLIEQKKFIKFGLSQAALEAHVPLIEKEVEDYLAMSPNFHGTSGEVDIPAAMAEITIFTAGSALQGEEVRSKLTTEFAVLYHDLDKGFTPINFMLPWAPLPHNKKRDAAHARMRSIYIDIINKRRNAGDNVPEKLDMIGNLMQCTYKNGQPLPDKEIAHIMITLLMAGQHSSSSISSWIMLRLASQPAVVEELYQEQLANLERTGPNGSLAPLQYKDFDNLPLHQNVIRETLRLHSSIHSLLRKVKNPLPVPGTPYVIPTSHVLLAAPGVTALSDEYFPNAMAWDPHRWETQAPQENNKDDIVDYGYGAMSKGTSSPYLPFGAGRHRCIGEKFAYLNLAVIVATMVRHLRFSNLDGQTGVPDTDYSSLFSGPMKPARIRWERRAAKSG
T2 sequence (Q9P8R0 whole entry): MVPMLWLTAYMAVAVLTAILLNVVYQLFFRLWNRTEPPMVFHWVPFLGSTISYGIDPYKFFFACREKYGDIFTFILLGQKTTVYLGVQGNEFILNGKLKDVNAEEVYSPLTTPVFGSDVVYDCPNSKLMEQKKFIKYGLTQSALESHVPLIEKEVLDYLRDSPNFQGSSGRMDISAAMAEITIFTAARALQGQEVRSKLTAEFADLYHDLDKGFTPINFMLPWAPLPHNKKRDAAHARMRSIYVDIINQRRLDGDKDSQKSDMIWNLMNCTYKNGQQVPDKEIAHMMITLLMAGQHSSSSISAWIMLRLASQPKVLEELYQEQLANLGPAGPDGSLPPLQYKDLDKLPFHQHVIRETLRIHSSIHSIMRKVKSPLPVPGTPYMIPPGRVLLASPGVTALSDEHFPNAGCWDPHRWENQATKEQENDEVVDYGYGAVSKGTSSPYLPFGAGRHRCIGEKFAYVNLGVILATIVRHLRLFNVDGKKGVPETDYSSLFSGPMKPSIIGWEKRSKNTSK
T2 sequence (G4WW85 whole entry): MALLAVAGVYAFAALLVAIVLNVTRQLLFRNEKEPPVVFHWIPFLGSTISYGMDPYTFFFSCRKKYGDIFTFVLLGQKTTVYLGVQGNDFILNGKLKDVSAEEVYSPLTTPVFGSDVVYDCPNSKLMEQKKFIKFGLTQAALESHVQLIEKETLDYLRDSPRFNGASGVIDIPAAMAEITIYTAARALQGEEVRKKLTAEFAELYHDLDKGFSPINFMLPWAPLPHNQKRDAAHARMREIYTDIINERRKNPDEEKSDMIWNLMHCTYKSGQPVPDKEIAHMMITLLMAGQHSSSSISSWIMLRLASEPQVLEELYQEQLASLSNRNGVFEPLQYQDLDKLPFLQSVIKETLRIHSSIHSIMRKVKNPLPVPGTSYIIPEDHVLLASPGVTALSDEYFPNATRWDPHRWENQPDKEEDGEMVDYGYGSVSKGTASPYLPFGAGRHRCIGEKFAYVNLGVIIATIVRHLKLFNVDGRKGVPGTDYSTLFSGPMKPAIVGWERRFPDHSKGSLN
How it was run: as §1, with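 “ligand. Type II red shift of the Soret band (417 to 424 nm) followed as ΔA (Amax−Amin) in difference spectra.” for “ligand.”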

[5] = target: T1, Lanosterol 14-alpha demethylase; assay: Potency index, ratio of VNI Kd(app) to compound Kd(app) for Candida albicans CYP51
[6] = Lipophilicity, log P of the compound; type: physicochemical; details: octanol/water
[7] = Half life in human liver microsomes at 1 uM preincubated for 5 mins followed by NADPH addition measured up to 45 mins by LC-MS/MS analysis; type: ADME, microsome; details: 0.75 h
How it was run: (§2)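 Pooled liver microsomes (0.5 mg/mL; male CD-1 mouse, male Sprague Dawley rat, or mixed-gender human) with 1 μM compound in 100 mM potassium phosphate pH 7.4, 3 mM MgCl2, 37 °C with shaking. 5 min preincubation, then 1 mM NADPH. Aliquots at 0, 3, 7, 15, 25, 45 min quenched in cold CH3CN with carbamazepine internal standard, then LC/MS/MS. Triplicate; T1/2 = ln2/k from the slope of ln % remaining versus time.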

[8] = Half life in Sprague-Dawley rat liver microsomes at 1 uM preincubated for 5 mins followed by NADPH addition measured up to 45 mins by LC-MS/MS analysis; type: ADME, microsome; details: 0.75 h; how it was run: as §2
[9] = Half life in CD-1 mouse liver microsomes at 1 uM preincubated for 5 mins followed by NADPH addition measured up to 45 mins by LC-MS/MS analysis; type: ADME, microsome; details: 0.75 h; how it was run: as §2
Aspergillus fumigatus [10] = assay: Antifungal activity against Aspergillus fumigatus 1022 after 48 hrs by CLSI M38-A2 protocol based assay; type: functional; details: Aspergillus fumigatus, 1022, 48 h; read-out: MIC100
Aspergillus fumigatus [11] = assay: Antifungal activity against Aspergillus fumigatus 32820 after 48 hrs by CLSI M38-A2 protocol based assay; type: functional; details: Aspergillus fumigatus, 32820, 48 h; read-out: MIC100
in vitro [12] = details: human, liver microsomes
in vitro [13] = details: human, liver microsomes; remark: listed apart in the source
in vitro [14] = details: Sprague-Dawley, rat, liver microsomes
in vitro [15] = details: Sprague-Dawley, rat, liver microsomes; remark: listed apart in the source
in vitro [16] = details: CD-1, mouse, liver microsomes
in vitro [17] = details: CD-1, mouse, liver microsomes; remark: listed apart in the source
Aspergillus fumigatus [18] = assay: Antifungal activity against Aspergillus fumigatus after 48 hrs
Aspergillus fumigatus [19] = assay: Antifungal activity against Aspergillus fumigatus MYA626 after 48 hrs by CLSI M38-A2 protocol based assay; type: functional; details: MYA626, 48 h, read-out: MIC100

T1 sequence (P10613 whole entry): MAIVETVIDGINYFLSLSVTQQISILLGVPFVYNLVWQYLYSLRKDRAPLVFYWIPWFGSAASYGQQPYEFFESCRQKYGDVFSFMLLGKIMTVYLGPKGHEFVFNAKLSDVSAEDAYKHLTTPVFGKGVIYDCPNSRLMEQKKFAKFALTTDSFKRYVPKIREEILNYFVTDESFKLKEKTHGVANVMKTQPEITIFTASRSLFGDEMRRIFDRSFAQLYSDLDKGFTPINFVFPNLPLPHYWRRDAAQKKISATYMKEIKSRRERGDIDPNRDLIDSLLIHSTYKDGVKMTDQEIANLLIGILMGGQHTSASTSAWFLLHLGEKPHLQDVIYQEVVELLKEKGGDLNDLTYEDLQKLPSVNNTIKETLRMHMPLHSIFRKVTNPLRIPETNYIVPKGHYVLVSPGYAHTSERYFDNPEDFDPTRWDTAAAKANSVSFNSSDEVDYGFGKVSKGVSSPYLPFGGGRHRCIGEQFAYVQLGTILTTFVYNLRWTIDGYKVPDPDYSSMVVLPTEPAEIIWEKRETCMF

Compound | inhibition at 0.75 µM [1] [%] | inhibition [2] [%] | pKd [3] | pKd [4] | Ratio [5] | logP [6] | t1/2 [7] [h] | t1/2 [8] [h] | t1/2 [9] [h] | MIC (Aspergillus fumigatus [10]) [mg/L] | MIC (Aspergillus fumigatus [11]) [mg/L] | CLint scaled at 0.75 h, 1 µM (in vitro [12]) [L/h/kg] | CLhep predicted at 0.75 h, 1 µM (in vitro [13]) [L/h/kg] | CLint scaled at 0.75 h, 1 µM (in vitro [14]) [L/h/kg] | CLhep predicted at 0.75 h, 1 µM (in vitro [15]) [L/h/kg] | CLint scaled at 0.75 h, 1 µM (in vitro [16]) [L/h/kg] | CLhep predicted at 0.75 h, 1 µM (in vitro [17]) [L/h/kg] | MIC (Aspergillus fumigatus [18]) [mg/L] | MIC (Aspergillus fumigatus [19]) [mg/L]
CC[C@@H]([C@H](C)O)n1ncn(-c2ccc(N3CCN(c4ccc(OC[C@@H]5CO[C@@](Cn6cncn6)(c6ccc(F)cc6F)C5)cc4)CC3)cc2)c1=O [POSACONAZOLE] | 98 | 93 | 7.09 | 6.88 | 3.5 | – | – | – | – | – | – | – | – | – | – | – | – | – | –
O=C(N[C@@H](Cn1ccnc1)c1ccc(Cl)cc1Cl)c1ccc(-c2nnc(-c3ccccc3)o2)cc1 | 20 | 24 | – | 6.69 | – | 4.57 | 2.5 | 1.77 | 1.03 | 0.48 (≈ 0.952 µM) | 0.08 (≈ 0.159 µM) | 0.499 | 0.357 | 1.58 | 1.15 | 5.22 | 2.64 | 0.5 (≈ 0.991 µM) | –
O=C(N[C@@H](Cn1ccnc1)c1ccc(Cl)cc1Cl)c1ccc(-c2nnc(-c3ccc(OCC(F)(F)F)cc3F)o2)cc1 | 94 | 82 | – | 7.70 | – | 5.58 | 1.27 | – | 1.03 | 0.19 (≈ 0.306 µM) | 0.06 (≈ 0.0967 µM) | 0.99 | 0.554 | 3.84 | 2.04 | 5.28 | 2.64 | – | 0.39 (≈ 0.629 µM)
O=C(N[C@@H](Cn1ccnc1)c1ccc(Cl)cc1Cl)c1ccc(-c2nnc(-c3ccc(C(F)(F)F)c(F)c3)o2)cc1 | 89 | 65 | – | 7.26 | – | 5.65 | 3.43 | 1.28 | 1.53 | 0.19 (≈ 0.322 µM) | 0.09 (≈ 0.152 µM) | 0.364 | 0.244 | 2.16 | 1.44 | 3.6 | 2.16 | – | 0.39 (≈ 0.661 µM)
O=C(N[C@@H](Cn1ccnc1)c1ccc(Cl)cc1Cl)c1ccc(-c2nnc(-c3cc(F)cc(-c4ncncc4F)c3)o2)cc1 | 92 | 57 | – | 6.88 | – | 5.05 | 1.4 | – | 0.867 | 0.48 (≈ 0.776 µM) | 0.19 (≈ 0.307 µM) | 0.894 | 0.502 | 1.62 | 1.17 | 6.24 | 2.9 | – | 0.78 (≈ 1.26 µM)
C[C@@H](c1ncncc1F)[C@](O)(Cn1cncn1)c1ccc(F)cc1F [VORICONAZOLE] | – | – | – | 7.25 | – | – | – | – | – | – | – | – | – | – | – | – | – | 0.7 (≈ 2 µM) | –
O=C(N[C@@H](Cn1ccnc1)c1ccc(Cl)cc1Cl)c1ccc(-c2nnc(-c3ccc(F)c(F)c3)o2)cc1 | – | 58 | – | 7.24 | – | 4.88 | 2.77 | 1.52 | 1.63 | 0.29 (≈ 0.537 µM) | 0.08 (≈ 0.148 µM) | 0.452 | 0.332 | 1.86 | 1.26 | 3.3 | 2.04 | – | 0.78 (≈ 1.44 µM)
